According to ChEMBL document CHEMBL4033643, “Synthesis and in vitro antitumour activity of crassalactone D, its stereoisomers and novel cinnamic ester derivatives” (Eur J Med Chem, 2017):
pIC50: −log10 of the molar value. Activity calls are given as the source filed them. The calls are words filed in the database; no cut-off is given here.

Tests used:
MRC5 = assay: Cytotoxicity against human MRC5 cells assessed as reduction in cell viability after 72 hrs by MTT assay; assay type: cell-based; conditions: MRC5, 72 h
HeLa = assay: Cytotoxicity against human HeLa cells assessed as reduction in cell viability after 72 hrs by MTT assay; assay type: functional, cell-based
MDA-MB-231 = assay: Cytotoxicity against human MDA-MB-231 cells assessed as reduction in cell viability after 72 hrs by MTT assay; assay type: functional, cell-based; conditions: MDA-MB-231, 72 h
MCF7 = assay: Cytotoxicity against human MCF7 cells assessed as reduction in cell viability after 72 hrs by MTT assay; assay type: functional, cell-based; conditions: MCF7, 72 h
Raji = assay: Cytotoxicity against human Raji cells assessed as reduction in cell viability after 72 hrs by MTT assay; assay type: functional, cell-based
Jurkat = assay: Cytotoxicity against human Jurkat cells assessed as reduction in cell viability after 72 hrs by MTT assay; assay type: functional, cell-based
HL-60 = assay: Cytotoxicity against human HL60 cells assessed as reduction in cell viability after 72 hrs by MTT assay; assay type: functional, cell-based; conditions: HL-60, 72 h
K562 [1] = assay: Cytotoxicity against human K562 cells assessed as reduction in cell viability after 72 hrs by MTT assay; assay type: functional, cell-based; conditions: K562, 72 h
A549 = assay: Cytotoxicity against human A549 cells assessed as reduction in cell viability after 72 hrs by MTT assay; assay type: functional, cell-based; conditions: A549, 72 h
K562 [2] = assay: Cell cycle arrest in human K562 cells assessed as accumulation at sub G1 phase at IC50 after 72 hrs by propidium iodide staining based flow cytometry (reference value: 1.48%); assay type: functional
K562 [3] = assay: Cell cycle arrest in human K562 cells assessed as accumulation at G0/G1 phase at IC50 after 72 hrs by propidium iodide staining based flow cytometry (reference value: 38.48%); assay type: functional
K562 [4] = assay: Cell cycle arrest in human K562 cells assessed as accumulation at S phase at IC50 after 72 hrs by propidium iodide staining based flow cytometry (reference value: 41.03%); assay type: functional
K562 [5] = assay: Cell cycle arrest in human K562 cells assessed as accumulation at G2/M phase at IC50 after 72 hrs by propidium iodide staining based flow cytometry (reference value: 19.01%); assay type: functional
K562 [6] = assay: Induction of apoptosis in human K562 cells assessed as specific apoptosis by Annexin V-FITC/propidium iodide staining based flow cytometry; assay type: functional; design: concentration or dose not given beside the values
K562 [7] = assay: Induction of apoptosis in human K562 cells assessed as specific necrosis by Annexin V-FITC/propidium iodide staining based flow cytometry; assay type: functional; design: concentration or dose not given beside the values
K562 [8] = assay: Induction of apoptosis in human K562 cells assessed as decrease in Bcl-2 expression level by Western blot analysis; assay type: functional, cell-based
Outline: (§1)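 Western blot of treated K562 cells for Bcl-2, Bax, activated caspase 3 and cleaved PARP (85 kDa fragment). Blots developed by ECL, with band expression quantified by densitometry against an untreated control sample.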

K562 [9] = assay: Induction of apoptosis in human K562 cells assessed as increase in Bax expression level by Western blot analysis; assay type: functional, cell-based; outline: as §1
K562 [10] = assay: Cell cycle arrest in human K562 cells assessed as total cell levels at G0/G1 phase at IC50 after 72 hrs by propidium iodide staining based flow cytometry (reference value: 39.97%); assay type: functional
K562 [11] = assay: Cell cycle arrest in human K562 cells assessed as total cell levels at S phase at IC50 after 72 hrs by propidium iodide staining based flow cytometry (reference value: 36.49%); assay type: functional
K562 [12] = assay: Cell cycle arrest in human K562 cells assessed as total cell levels at G2/M phase at IC50 after 72 hrs by propidium iodide staining based flow cytometry (reference value: 14.31%); assay type: functional
K562 [13] = assay: Cell cycle arrest in human K562 cells assessed as total cell levels at M4 phase at IC50 after 72 hrs by propidium iodide staining based flow cytometry (reference value: 0.50%); assay type: functional
K562 [14] = assay: Induction of apoptosis in human K562 cells assessed as gated necrotic cells by Annexin V-FITC/propidium iodide staining based flow cytometry (reference value: 0.24%); assay type: functional
K562 [15] = assay: Induction of apoptosis in human K562 cells assessed as gated late apoptotic cells by Annexin V-FITC/propidium iodide staining based flow cytometry (reference value: 0.88%); assay type: functional
K562 [16] = assay: Induction of apoptosis in human K562 cells assessed as gated viable cells by Annexin V-FITC/propidium iodide staining based flow cytometry (reference value: 95.78%); assay type: functional
K562 [17] = assay: Induction of apoptosis in human K562 cells assessed as gated early apoptotic cells by Annexin V-FITC/propidium iodide staining based flow cytometry (reference value: 3.18%); assay type: functional
K562 [18] = assay: Induction of apoptosis in human K562 cells assessed as total necrotic cells by Annexin V-FITC/propidium iodide staining based flow cytometry (reference value: 0.23%); assay type: functional
K562 [19] = assay: Induction of apoptosis in human K562 cells assessed as total late apoptotic cells by Annexin V-FITC/propidium iodide staining based flow cytometry (reference value: 0.77%); assay type: functional
K562 [20] = assay: Induction of apoptosis in human K562 cells assessed as total viable cells by Annexin V-FITC/propidium iodide staining based flow cytometry (reference value: 92.45%); assay type: functional
K562 [21] = assay: Induction of apoptosis in human K562 cells assessed as total early apoptotic cells by Annexin V-FITC/propidium iodide staining based flow cytometry (reference value: 3.07%); assay type: functional

SMILES | pIC50 (MRC5) | pIC50 (HeLa) | pIC50 (MDA-MB-231) | pIC50 (MCF7) | pIC50 (Raji) | pIC50 (Jurkat) | pIC50 (HL-60) | pIC50 (K562 [1]) | pIC50 (A549) | Activity (K562 [2]) [%] | Activity (K562 [3]) [%] | Activity (K562 [4]) [%] | Activity (K562 [5]) [%] | Activity (K562 [6]) [%] | Activity (K562 [7]) [%] | Activity (K562 [8]) | Activity (K562 [9]) | Activity (K562 [10]) [%] | Activity (K562 [11]) [%] | Activity (K562 [12]) [%] | further results
O=C1C=C[C@]2(C[C@H](OC(=O)/C=C/c3ccc(F)cc3)[C@@H](c3ccccc3)O2)O1 | < 4.00 | 5.21 | < 4.00 | 5.02 | 4.47 | 4.81 | 4.62 | 5.07 | < 4.00 | 2.02 | 40.27 | 28.31 | 29.4 | 8.05 | 3.28 | inactive | Active | 37.36 | 26.82 | 27.34 | Activity (K562 [13]): 1.87%; Activity (K562 [14]): 0.83%; Activity (K562 [15]): 1.85%; Activity (K562 [16]): 87.45%; Activity (K562 [17]): 9.86%; Activity (K562 [18]): 0.78%; Activity (K562 [19]): 1.73%; Activity (K562 [20]): 81.7%; Activity (K562 [21]): 9.21%
COc1ccc(/C=C/C(=O)O[C@H]2C[C@@]3(C=CC(=O)O3)O[C@@H]2c2ccccc2)cc1 | < 4.00 | 5.44 | < 4.00 | 5.65 | 4.00 | 4.67 | 5.20 | 5.95 | 4.64 | 1.57 | 30.72 | 42.64 | 25.07 | 15.35 | 3.15 | inactive | Active | 26.37 | 36.83 | 22.36 | Activity (K562 [13]): 1.35%; Activity (K562 [14]): 0.96%; Activity (K562 [15]): 4.41%; Activity (K562 [16]): 80.32%; Activity (K562 [17]): 14.31%; Activity (K562 [18]): 0.78%; Activity (K562 [19]): 3.58%; Activity (K562 [20]): 65.19%; Activity (K562 [21]): 11.61%
O=C1C=C[C@@]2(C[C@H](OC(=O)/C=C/c3ccc([N+](=O)[O-])cc3)[C@@H](c3ccccc3)O2)O1 | < 4.00 | 5.02 | < 4.00 | 4.90 | < 4.00 | 4.06 | 5.88 | 5.13 | 4.25 | 2.93 | 33.85 | 38.08 | 25.14 | 10.54 | 2.18 | inactive | Active | 31.72 | 34.91 | 22.88 | Activity (K562 [13]): 2.67%; Activity (K562 [14]): 1.89%; Activity (K562 [15]): 2.23%; Activity (K562 [16]): 84.01%; Activity (K562 [17]): 11.87%; Activity (K562 [18]): 1.64%; Activity (K562 [19]): 1.94%; Activity (K562 [20]): 73.05%; Activity (K562 [21]): 10.32%
O=C1C=C[C@@]2(C[C@H](O)[C@@H](c3ccccc3)O2)O1 | < 4.00 | 5.67 | < 4.00 | 5.45 | 5.22 | 6.47 | 5.99 | 6.27 | 4.67 | 1.26 | 39.26 | 35.2 | 24.28 | 11.74 | 4.8 | inactive | Active | 29.6 | 26.52 | 18.07 | Activity (K562 [13]): 0.94%; Activity (K562 [14]): 8.59%; Activity (K562 [15]): 11.28%; Activity (K562 [16]): 76.16%; Activity (K562 [17]): 3.97%; Activity (K562 [18]): 2.81%; Activity (K562 [19]): 3.69%; Activity (K562 [20]): 24.92%; Activity (K562 [21]): 1.3%
